The source of these data is ChEMBL document CHEMBL1817636, “Use of structure-based design to discover a potent, selective, in vivo active phosphodiesterase 10A inhibitor lead series for the treatment of schizophrenia” (J Med Chem, 2011).

One may read the IC50 as the concentration that gives 50% inhibition. What is called inhibition is the change of the read-out against control, counted positive when it falls. The term Papp A→B denotes how fast a substance crosses the layer from the apical side. The term CLint scaled denotes the rate of metabolic loss divided by the concentration. Read a low CLint scaled as greater metabolic stability. In general, efflux ratio refers to a quotient of directional permeabilities that is used to spot active efflux. The ED50 is the dose that gives a 50% effect, or the effect in half of the subjects.

Molecules are shown by their SMILES. Activity calls are given as the source filed them. The rule behind the calls is not given here. A value given as a limit tells only on which side of the number the result lay.

Data set [1] deals with T1, cAMP and cAMP-inhibited cGMP 3',5'-cyclic phosphodiesterase 10A (Rattus norvegicus, UniProt Q9QYJ6).
T1 sequence (Q9QYJ6 whole entry): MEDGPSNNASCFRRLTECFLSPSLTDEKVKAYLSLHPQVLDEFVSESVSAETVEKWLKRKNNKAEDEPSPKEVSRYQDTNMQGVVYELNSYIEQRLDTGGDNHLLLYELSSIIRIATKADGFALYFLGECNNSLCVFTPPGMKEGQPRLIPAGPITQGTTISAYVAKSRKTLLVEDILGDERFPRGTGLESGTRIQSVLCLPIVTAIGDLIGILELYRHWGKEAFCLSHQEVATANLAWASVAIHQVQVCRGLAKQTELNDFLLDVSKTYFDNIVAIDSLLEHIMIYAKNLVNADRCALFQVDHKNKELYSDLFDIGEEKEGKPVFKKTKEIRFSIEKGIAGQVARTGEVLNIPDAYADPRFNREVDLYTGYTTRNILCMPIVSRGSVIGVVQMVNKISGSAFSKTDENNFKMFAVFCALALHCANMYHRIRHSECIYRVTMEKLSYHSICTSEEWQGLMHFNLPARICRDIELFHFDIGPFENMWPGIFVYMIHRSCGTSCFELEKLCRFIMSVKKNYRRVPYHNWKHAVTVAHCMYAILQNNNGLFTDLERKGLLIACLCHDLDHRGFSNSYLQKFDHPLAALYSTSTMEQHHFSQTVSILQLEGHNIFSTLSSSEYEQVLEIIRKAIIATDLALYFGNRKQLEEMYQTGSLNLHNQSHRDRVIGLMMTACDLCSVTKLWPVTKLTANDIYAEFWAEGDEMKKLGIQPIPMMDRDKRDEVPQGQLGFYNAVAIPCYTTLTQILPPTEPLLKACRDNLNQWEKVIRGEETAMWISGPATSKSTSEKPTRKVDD
In words: Inhibition of recombinant rat PDE10A expressed in Sf9 cells using [3H]cAMP after 30 mins by scintillation proximity assay. The procedure, abridged: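 Full-length rat PDE10A clone expressed in Sf9 cells; enzyme extracted in Tris/benzamidine/EDTA/sucrose/PMSF lysis buffer, pH 7.5. 30 min at room temperature, stopped with SPA beads, counted after 10–12 h.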
(In general: Scintillation proximity formats need no separation of bound from free tracer.)

Data set [2] has as its target T2, cGMP-inhibited 3',5'-cyclic phosphodiesterase 3A (Homo sapiens, UniProt Q14432). As to the kind of experiment: Inhibition of PDE3A at 1 uM.
Data set [3] has as its target T2, cGMP-inhibited 3',5'-cyclic phosphodiesterase 3A. As to the kind of experiment: Inhibition of PDE3A.
Data set [4] in a line: Selectivity ratio of IC50 for PDE3A to IC50 for rat PDE10A.
The test system of data set [5] is human MDR. As to the kind of experiment: Apparent permeability across apical to basolateral side in dog MDCK cells expressing human MDR. The class given is ADME, cell-based, Canis lupus familiaris. The following applies: MDCK-MDR1.
Data set [6] in a line: Intrinsic clearance in rat liver microsomes. The class given is ADME, Microsome. For orientation: Liver microsomes are vesicles of endoplasmic reticulum, rich in cytochrome P450 enzymes.
Data set [7] concerns Mus musculus. In words: Antipsychotic activity in CD1 mouse assessed as increase in striatal cGMP levels at 5.6 mg/kg, sc measured after 60 mins. The class given is functional, organism-based. Also noted: dose 5.6 mg/kg.
A short description of data set [8]: Intrinsic clearance in human liver microsomes. The class given is ADME, Microsome.
The test system of data set [9] is Mus musculus. In words: Antipsychotic activity in CD1 mouse assessed as increase in brain cGMP levels at 32 mg/kg, sc measured after 60 mins post dosing relative to control. The class given is functional. The following applies: route subcutaneous.
Data set [10] deals with Mus musculus. As to the kind of experiment: Antipsychotic activity in CD1 mouse assessed as increase in brain cGMP levels at 5.6 mg/kg, sc measured after 60 mins post dosing relative to control. The class given is functional. The following applies: route subcutaneous.
Data set [11] relates to human MDR. As to the kind of experiment: Efflux ratio of permeability from basolateral to apical side over apical to basolateral side in dog MDCK cells expressing human MDR. The following applies: MDCK-MDR1. The class given is ADME, cell-based, Canis lupus familiaris.
Data set [12] deals with Mus musculus. As to the kind of experiment: Antipsychotic activity in CD1 mouse assessed as increase in brain cGMP levels at 32 mg/kg, sc measured after 15 mins post dosing relative to control. The class given is functional. The following applies: route subcutaneous.
Data set [13] deals with Mus musculus. In words: Antipsychotic activity in CD1 mouse assessed as increase in brain cGMP levels at 32 mg/kg, sc measured after 30 mins post dosing relative to control. The class given is functional. The following applies: route subcutaneous.
Data set [14] is described as follows: Selectivity ratio IC50 for PDE4D to IC50 for rat PDE10A.
The nature of data set [15]: Selectivity ratio IC50 for PDE7A to IC50 for rat PDE10A.
Data set [16] can be described thus: Selectivity ratio IC50 for PDE11A to IC50 for rat PDE10A.
Data set [17] is described as follows: Selectivity ratio IC50 for PDE1A to IC50 for rat PDE10A.
Data set [18] in a line: Selectivity ratio IC50 for PDE8A to IC50 for rat PDE10A.
Data set [19] is described as follows: Selectivity ratio IC50 for PDE6A to IC50 for rat PDE10A.
Data set [20] in a line: Selectivity ratio IC50 for PDE9A to IC50 for rat PDE10A.
Data set [21] in a line: Selectivity ratio IC50 for PDE5A to IC50 for rat PDE10A.
The nature of data set [22]: Selectivity ratio IC50 for PDE2A to IC50 for rat PDE10A.
For data set [23], the system named is Mus musculus. As to the kind of experiment: Antipsychotic activity in sc dosed PDE10A-knock out DBA1LAC/J mouse assessed as inhibition of conditioned avoidance response administered 30 mins prior testing. The class given is functional.
Data set [24] relates to Mus musculus. In words: Antipsychotic activity in sc dosed PDE10A-positive DBA1LAC/J mouse assessed as inhibition of conditioned avoidance response administered 30 mins prior testing. The class given is functional.

T2 sequence (Q14432 whole entry): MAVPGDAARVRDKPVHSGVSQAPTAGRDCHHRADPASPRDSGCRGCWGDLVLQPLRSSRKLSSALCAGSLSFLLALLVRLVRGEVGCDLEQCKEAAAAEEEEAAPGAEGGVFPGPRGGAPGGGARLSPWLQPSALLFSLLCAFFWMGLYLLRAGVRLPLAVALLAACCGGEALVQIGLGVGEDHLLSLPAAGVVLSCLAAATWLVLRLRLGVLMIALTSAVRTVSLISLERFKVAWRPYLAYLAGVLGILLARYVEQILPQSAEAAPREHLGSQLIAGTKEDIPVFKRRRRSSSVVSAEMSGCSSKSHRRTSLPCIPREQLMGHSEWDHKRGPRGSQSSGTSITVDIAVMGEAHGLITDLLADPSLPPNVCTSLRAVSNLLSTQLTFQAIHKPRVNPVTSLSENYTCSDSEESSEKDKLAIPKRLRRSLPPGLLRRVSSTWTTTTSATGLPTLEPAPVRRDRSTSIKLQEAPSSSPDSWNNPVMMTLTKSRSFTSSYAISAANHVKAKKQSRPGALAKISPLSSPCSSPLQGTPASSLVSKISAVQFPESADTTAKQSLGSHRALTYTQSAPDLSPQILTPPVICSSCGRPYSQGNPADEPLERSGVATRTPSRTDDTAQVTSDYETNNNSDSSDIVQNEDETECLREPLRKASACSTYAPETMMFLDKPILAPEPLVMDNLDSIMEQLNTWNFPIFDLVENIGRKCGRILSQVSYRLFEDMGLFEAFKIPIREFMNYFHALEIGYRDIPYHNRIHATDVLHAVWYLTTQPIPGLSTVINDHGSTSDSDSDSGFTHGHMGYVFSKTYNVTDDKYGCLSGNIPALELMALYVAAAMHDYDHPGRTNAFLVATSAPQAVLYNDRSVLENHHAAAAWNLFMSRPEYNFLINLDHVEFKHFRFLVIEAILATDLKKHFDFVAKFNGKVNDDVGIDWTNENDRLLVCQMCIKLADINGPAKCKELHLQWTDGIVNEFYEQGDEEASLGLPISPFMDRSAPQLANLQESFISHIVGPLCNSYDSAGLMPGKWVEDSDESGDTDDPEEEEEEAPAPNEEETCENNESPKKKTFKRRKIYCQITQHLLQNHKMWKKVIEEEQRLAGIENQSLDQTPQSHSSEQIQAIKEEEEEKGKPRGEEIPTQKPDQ

In the case of `COc1cc2ncnc(N3CCCC(c4ccccc4)C3)c2cc1OCc1ccncc1` (stereo not drawn), the IC50 in data set [1] was over 3.2 µM.
With `COc1cc2ncnc(N3CCCC(c4ccccc4)C3)c2cc1OCc1ccccn1` (stereo not drawn), the IC50 in data set [1] was over 3.2 µM.
As for `COc1cc2ncnc(N3CCCC(c4ccccc4)C3)c2cc1OCCc1ccncc1` (stereo not drawn), in data set [1], the IC50 was over 3.2 µM.
As to `COc1cc2ncnc(N3CCCC(c4ccccc4)C3)c2cc1OCCc1ccccn1` (stereo not drawn), the inhibition in data set [2] amounted to 32%.
Turning to `COc1cc2ncnc(N3CCCC(c4ccccc4)C3)c2cc1OCc1cccnc1` (stereo not drawn), the IC50 in data set [1] is over 3.2 µM.
On the same count and under the same terms, the same measure for `c1ccc2nc(CCOc3ccc4ccncc4c3)ccc2c1`: 0.809 µM; for `COc1cc2ncnc(N3CCCC(c4ccccc4)C3)c2cc1OC` (racemic): 0.146 µM.
For `CCCOc1cc2c(N3CCCC(c4ccccc4)C3)ncnc2cc1OC` (stereo not drawn), the IC50 in [1] was determined as 1.04 µM; in data set [3], 0.098 µM. In data set [4], the Ratio IC50 is under 0.1.
With `COc1cc2ncnc(N3CCCC(c4ccccc4)C3)c2cc1OCCCc1nc2ccccc2n1C` (stereo not drawn), the IC50 in data set [1] was determined as 0.01 µM. In data set [2], this compound displayed an inhibition of 11%.
Regarding `COc1cc2cncnc2cc1OCCc1ccc2ccccc2n1`, in the data set on human MDR [5], the Papp A→B stood at 30 nm/s. The CLint scaled was 11 L/h/kg in data set [6] and under 0.42 L/h/kg in data set [8]. The result in the data set with Mus musculus [7] was inactive. The same compound returned an inhibition in [2] of 51%.
For `COc1cc2ncnc(N(C)C)c2cc1OCCc1ccc2ccccc2n1`, in the data set on human MDR [5], the Papp A→B came out at 190 nm/s. The values for the Activity in the data set with Mus musculus [9] and in the data set with Mus musculus [10] were 268% and 34%, respectively. For the same compound, the IC50 in data set [1] stood at 0.014 µM. In data set [8], the CLint scaled worked out at 10.7 L/h/kg.
As for `COc1cc2ncnc(N3CCCC(c4ccccc4)C3)c2cc1OC` (stereo not drawn) [listing 1 of 2 here], in the data set on human MDR [11], the efflux ratio amounted to 0.7. In data set [3], this compound had an IC50 of 0.0085 µM. In addition, the CLint scaled in [8] was 0.78 L/h/kg.
Regarding `COc1cc2ncnc(N3CCCC(c4ccccc4)C3)c2cc1OC` (stereo not drawn) [listing 2 of 2 here], in data set [4], the Ratio IC50 is under 0.1.
With `COc1cc2ncnc(N3CCCC(c4ccccc4)C3)c2cc1OCCc1ccccn1` (racemic), the Ratio IC50 in data set [4] is over 5.
Consider `COc1cc2ncn(C)c(=O)c2cc1OCCc1ccc2ccccc2n1`, for which the Papp A→B in the data set with human MDR [5] was found to be 180 nm/s. For the same compound, the Activity in the data set on Mus musculus [12] stood at 129%; with Mus musculus [13] it was 79%. Besides, the IC50 in data set [1] came to 0.012 µM. In data set [8], this compound had a CLint scaled of 5.58 L/h/kg.
As to `COc1cc2ncnc(N3CCCC(c4ccccc4)C3)c2cc1OCc1ccc2ccccc2n1` (stereo not drawn), the IC50 in [1] was over 3.2 µM.
With `COc1cc2ncnc(N3CCCC(c4ccccc4)C3)c2cc1OCCc1cccnc1` (stereo not drawn), the IC50 in data set [1] was found to be 2.34 µM.
Same read-out and setting: then `COc1cc2ncnc(N3CCCC(c4ccccc4)C3)c2cc1OCCc1ccccc1` (stereo not drawn), with 1.66 µM.
Turning to `COc1cc2ncnc(N3CCCC(c4ccccc4)C3)c2cc1OCCc1ccc2ccccc2n1` (stereo not drawn), the Ratio IC50 in data set [14], in data set [15], in data set [16], in data set [17], in [18] and in [4] was over 100 throughout. Besides, the Ratio IC50 in [19], in data set [20], in data set [21] and in data set [22] was over 100 throughout. Besides, in the data set with human MDR [11], the efflux ratio was over 10. In [8], this compound displayed a CLint scaled of over 1.14 L/h/kg.
In the case of `COc1cc2ncnc(-c3cccnc3)c2cc1OCCc1ccc2ccccc2n1`, in the data set on human MDR [5], the Papp A→B came to 4 nm/s. Besides, the ED50 was over 5.8 mg/kg in the data set with Mus musculus [23] and 3.18 mg/kg with Mus musculus [24]. For the same compound, the IC50 in [1] worked out at 0.005 µM. In data set [8], this compound showed a CLint scaled of under 0.48 L/h/kg. Also, the Activity in the data set with Mus musculus [10] was determined as 79%.
